Measured values gathered from unrelated publications.
Target: Glycogen synthase kinase-3 beta (GSK3B, Homo sapiens, UniProt P49841)
Method: competition with immobilised ligand

Structure (SMILES)	test	conditions	remaining binding [%]
COc1ncc2cc3ccccc3nc2c1C#N	cell-free assay	5 µM	99
CN([C@@H]1CCc2c(CC(=O)O)c3ccccc3n2C1)S(=O)(=O)c1ccc(F)cc1	cell-free assay	1 µM	93
O=C(c1ccc(Nc2ncc(Cl)c(-c3ccc(Cl)s3)n2)cc1)N1CCC(N2CCCC2)CC1	binding	1 µM	60
Cc1nc(Cc2cccc(C(F)(F)F)c2)sc1-c1ccc(C(N)=O)nc1	cell-free assay	1 µM	100
O=C(NCC1CCOCC1)c1n[nH]cc1NC(=O)c1c(F)cccc1F	binding	1 µM	0.2
CN(C)C(=O)Cn1cc(-c2nc(C3(c4ccc(-c5cnc(N)nc5)cc4)CC3)no2)cn1	cell-free assay	1 µM	81
Nc1ncc2c(n1)-c1c([nH]c3ccc(C#CC4CC4)cc13)CCCC2	binding	1 µM	98
Cn1nc(C(=O)NCc2ccc(C(=O)O)cc2)cc1-c1ccc2[nH]ccc2c1	cell-free assay	0.1 µM	78
COc1cnc(Nc2cccc(S(N)(=O)=O)c2)nc1N1CCN(c2ccccc2)C(=O)C1	binding	1 µM	91
CN(CCCC(F)(F)F)c1nccc(-c2cnn3ncccc23)n1	binding	1 µM	87
FC(F)(F)Oc1cccc(-c2cnc3ccc(-c4ccncc4)nn23)c1	cell-free assay	5 µM	78
O=C(NCCCN1CCOCC1)c1ccc(Nc2nccc(-c3cc4ccccc4s3)n2)cc1	binding	1 µM	73
CC(C)(C)c1ccc(-c2nc(CBr)nn2-c2cccc(O)c2)cc1	cell-free assay	10 µM	81
COc1cnc(Nc2cccc(S(N)(=O)=O)c2)nc1N1CCN(c2ccccc2)CC1	binding	1 µM	97
C[C@@H](c1ccc(-n2cnc3c(N)ncnc32)cc1)N1CCc2nn(C)c(Cc3ccccc3)c2C1=O	binding	0.1 µM	58
C[C@@H]1CN(c2ccc3ncc(-c4ccc5[nH]nc(C6CC6)c5c4)n3n2)C[C@H](C)O1	binding	0.5 µM	74
c1cnn2ncc(-c3ccnc(N4CCC45COC5)n3)c2c1	binding	1 µM	77
CC(C)CC(=O)N1CCc2nc(-c3ccc(Br)cc3)nc(N(C)Cc3ccccc3)c2C1	cell-free assay	0.1 µM	100
O=C(c1ccc(Nc2ncc(Cl)c(-c3cc4ccccc4s3)n2)cc1)N1CCC(N2CCCC2)CC1	binding	1 µM	37
